Data set [1] concerns Mus musculus. Nature of the data set: Toxicity in CD1 mouse assessed as body weight variation at 50 mg/kg, ip after 13 days. The format is organism-based. Details: dose 50 mg/kg, route intraperitoneal. As to conditions: in vivo, 312 h. The method in brief: (§1)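 Intraperitoneal dosing was given to groups of 4 mice alongside an untreated control group. Surviving mice were counted and signs noted. Mean body weight was recorded initially and after 5 and 13 days, expressed as % variation.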

For another data set, the system named is Liver microsomes. Nature of the data set: Metabolic stability in human liver microsomes assessed as clearance. The format is ADME, Microsome. The method in brief: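 Human liver microsomes were used at a final 0.5 mg/ml in potassium phosphate buffer pH 7.4, with compound in DMSO, pre-incubated 10 min at 37 °C. The reaction was started with NADP, G6P, G6P-DH, MgCl2 3 mM and UDPGA 1 mM. Samples were taken at 0 and 30 min, quenched in acetonitrile and analysed by LC–MS/MS. A no-cofactor control and a 7-ethoxycoumarin standard were included.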
On the technique in general: Liver microsomes are a subcellular fraction often used to study metabolism.

Data set [2] deals with Plasmodium falciparum. Nature of the data set: Antimalarial activity against chloroquine-sensitive Plasmodium falciparum D10 by LDH assay. The format is functional, organism-based. In a few lines:
(§2)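 Parasite growth inhibition in P. falciparum culture was read as parasite lactate dehydrogenase production. IC50 is the mean of 3–4 experiments, each run in triplicate.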

Data set [3] relates to Plasmodium falciparum. Nature of the data set: Antimalarial activity against chloroquine-resistant Plasmodium falciparum W2 by LDH assay. The format is functional, organism-based. The method in brief: as §2
Data set [4] relates to Plasmodium falciparum. Nature of the data set: Antimalarial activity against chloroquine-sensitive Plasmodium falciparum NF54 by [3H]hypoxanthine uptake. The format is functional, organism-based. The method in brief:
(§3)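 Growth inhibition of P. falciparum was measured by [3H]-hypoxanthine incorporation. IC50 is the mean of two experiments.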

The subject of data set [5] is Plasmodium falciparum. Nature of the data set: Antimalarial activity against chloroquine-resistant Plasmodium falciparum K1 by [3H]hypoxanthine uptake. The format is functional, organism-based. The method in brief:
as §3

Data set [6] has as its target T1, Histidine-rich protein PFHRP-II (Plasmodium falciparum) (UniProt P05227).
T1 sequence (whole entry): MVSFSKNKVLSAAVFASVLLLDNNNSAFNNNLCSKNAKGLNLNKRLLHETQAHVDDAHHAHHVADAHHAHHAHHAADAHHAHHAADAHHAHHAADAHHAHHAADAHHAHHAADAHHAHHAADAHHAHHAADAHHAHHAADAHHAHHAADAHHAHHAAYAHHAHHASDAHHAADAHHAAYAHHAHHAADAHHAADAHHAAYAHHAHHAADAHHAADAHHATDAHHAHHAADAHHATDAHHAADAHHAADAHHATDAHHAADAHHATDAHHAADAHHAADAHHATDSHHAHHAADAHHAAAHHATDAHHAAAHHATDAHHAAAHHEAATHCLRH
Nature of the data set: Inhibition of beta-hematin formation as ratio to heme molar equivalent in Plasmodium falciparum. The format is functional.

The nature of data set [7]: Cytotoxicity against mouse WEHI clone 13 cells by MTT assay. The format is cell-based.
Data set [8] can be described thus: Cytotoxicity against human HMEC1 cells by MTT assay. The format is cell-based. The note with it: HMEC-1. (In general: Tetrazolium assays rely on reduction of a dye to a coloured formazan, in cell work by metabolically active cells.)
Another data set relates to K562. Nature of the data set: Cytotoxicity against human K562 cells by MTT assay. The format is cell-based.
Data set [9] concerns Plasmodium berghei. Nature of the data set: Antimalarial activity as reduced parasitaemia against Plasmodium berghei ANKA infected NMRI mice (Mus musculus) at 100 mg/kg peroral dose after 3 days. The format is functional. Details: scale not given: the % may be the effect or the level left. As to conditions: route oral. The method in brief:
(§4)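 GFP-transfected P. berghei ANKA-infected NMRI mice, in groups of three, got a single dose 1 day post-infection. Compounds were in 70/30 Tween 80/ethanol, diluted 10× with water. Read-outs were % parasitemia reduction on day 3 post-infection and survival time versus untreated controls (n = 5).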

The test system of data set [10] is Plasmodium berghei. Nature of the data set: Antimalarial activity as survival time in Plasmodium berghei ANKA infected NMRI mice (Mus musculus) at 100 mg/kg peroral dose after 3 days. The format is functional. As to conditions: route oral. In a few lines:
as §4

For data set [11], the system named is Plasmodium berghei. Nature of the data set: Antimalarial activity as reduced parasitaemia against Plasmodium berghei ANKA infected NMRI mice (Mus musculus) at 30 mg/kg subcutaneous dose after 3 days. The format is functional. On the set-up: scale not given: the % may be the effect or the level left. The method in brief: as §4
Data set [12] deals with Plasmodium berghei. Nature of the data set: Antimalarial activity as survival time in Plasmodium berghei ANKA infected NMRI mice (Mus musculus) at 30 mg/kg subcutaneous dose after 3 days. The format is functional. In a few lines: as §4
Data set [13] deals with Plasmodium berghei. Nature of the data set: Antimalarial activity as reduced parasitaemia against Plasmodium berghei ANKA infected NMRI mice (Mus musculus) at 30 mg/kg/day peroral dose over 4 days. As to conditions: route oral. The format is functional. Details: scale not given: the % may be the effect or the level left. In a few lines: (§5)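 NMRI mice, in groups of three, were infected with GFP-transfected P. berghei ANKA. Treatment started 1 day post-infection, once daily for 4 consecutive days. Compounds were formulated in 70/30 Tween 80/ethanol and diluted 10× with water. Read-outs were % parasitemia reduction on day 4 post-infection and survival versus untreated controls (n = 5). Cure meant no parasites by microscopy at day 30.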

Data set [14] deals with Plasmodium berghei. Nature of the data set: Antimalarial activity a survival time in Plasmodium berghei ANKA infected NMRI mice (Mus musculus) at 30 mg/kg/day peroral dose over 4 days. The format is functional. As to conditions: route oral. The method in brief: as §5
Data set [15] deals with Plasmodium berghei. Nature of the data set: Antimalarial activity as reduced parasitaemia against Plasmodium berghei ANKA infected NMRI mice (Mus musculus) at 10 mg/kg/day peroral dose over 4 days. The format is functional. The note with it: route oral. Details: scale not given: the % may be the effect or the level left. The method in brief: as §5
Data set [16] deals with Plasmodium berghei. Nature of the data set: Antimalarial activity as survival time against Plasmodium berghei ANKA infected NMRI mice (Mus musculus) at 10 mg/kg/day peroral dose over 4 days. The format is functional. The note with it: route oral. In a few lines: as §5
Data set [17] relates to Plasmodium berghei. Nature of the data set: Antimalarial activity as reduced parasitaemia against Plasmodium berghei ANKA infected NMRI mice (Mus musculus) at 10 mg/kg/day subcutaneous dose over 4 days. On the set-up: scale not given: the % may be the effect or the level left. The format is functional. The method in brief: as §5
Data set [18] has as its system Plasmodium berghei. Nature of the data set: Antimalarial activity as survival time against Plasmodium berghei ANKA infected NMRI mice (Mus musculus) at 10 mg/kg/day subcutaneous dose over 4 days. The format is functional. In a few lines:
as §5

The subject of data set [19] is Plasmodium berghei. Nature of the data set: Antimalarial activity as reduced parasitaemia against Plasmodium berghei ANKA infected NMRI mice (Mus musculus) at 3 mg/kg/day subcutaneous dose over 4 days. The format is functional. On the set-up: scale not given: the % may be the effect or the level left. In a few lines: as §5
The test system of data set [20] is Plasmodium berghei. Nature of the data set: Antimalarial activity as survival time against Plasmodium berghei ANKA infected NMRI mice (Mus musculus) at 3 mg/kg/day subcutaneous dose over 4 days. The format is functional. The method in brief: as §5
Data set [21] concerns Mus musculus. Nature of the data set: Toxicity in CD1 mouse assessed as survival at 100 mg/kg, ip. The format is organism-based. Details: dose 100 mg/kg, route intraperitoneal. As to conditions: in vivo. In a few lines: as §1
The test system of data set [22] is Mus musculus. Nature of the data set: Toxicity in CD1 mouse assessed as survival at 50 mg/kg, ip. The format is organism-based. Details: dose 50 mg/kg, route intraperitoneal. As to conditions: in vivo. In a few lines: as §1
The test system of data set [23] is Mus musculus. Nature of the data set: Toxicity in CD1 mouse assessed as body weight variation at 150 mg/kg, ip after 5 days. The format is organism-based. On the set-up: dose 150 mg/kg, route intraperitoneal. The note with it: in vivo, 120 h. The method in brief:
as §1

Data set [24] relates to Mus musculus. Nature of the data set: Toxicity in CD1 mouse assessed as body weight variation at 100 mg/kg, ip after 5 days. The format is organism-based. On the set-up: dose 100 mg/kg, route intraperitoneal. The note with it: in vivo, 120 h. The method in brief: as §1
Data set [25] has as its system Mus musculus. Nature of the data set: Toxicity in CD1 mouse assessed as body weight variation at 50 mg/kg, ip after 5 days. The format is organism-based. On the set-up: dose 50 mg/kg, route intraperitoneal. The note with it: in vivo, 120 h. The method in brief:
as §1

For data set [26], the system named is Mus musculus. Nature of the data set: Toxicity in CD1 mouse assessed as body weight variation at 150 mg/kg, ip after 13 days. As to conditions: in vivo, 312 h. The format is organism-based. Details: dose 150 mg/kg, route intraperitoneal. In a few lines:
as §1

Data set [27] concerns Mus musculus. Nature of the data set: Toxicity in CD1 mouse assessed as body weight variation at 100 mg/kg, ip after 13 days. As to conditions: in vivo, 312 h. The format is organism-based. On the set-up: dose 100 mg/kg, route intraperitoneal. The method in brief:
as §1

For data set [28], the system named is Plasmodium berghei. Nature of the data set: Antimalarial curative activity at day 30 against Plasmodium berghei ANKA infected NMRI mice (Mus musculus) at 30 mg/kg/day peroral dose over 4 days. The format is functional, organism-based. In a few lines: as §5

In general, IC50 refers to the concentration that gives 50% inhibition.

Each structure is given as a SMILES string. Calls of active or inactive are those of the source. No cut-off for these calls is given here.

As to `Clc1ccc2c(NCC34CCCN3CCC4)ccnc2c1`, the Activity came out at 20.8% with Mus musculus [1]; 1.06 in data set [6]; 99.5% with Plasmodium berghei [9]; 13.7 days with Plasmodium berghei [10]; 99.7% in the data set with Plasmodium berghei [11]; 10.3 days in the data set on Plasmodium berghei [12]. The Activity was above 99.9% with Plasmodium berghei [13]; 25 days with Plasmodium berghei [14]; above 99.9% in the data set with Plasmodium berghei [15]; 25.7 days in the data set with Plasmodium berghei [16]; above 99.9% with Plasmodium berghei [17]; 29.3 days in the data set on Plasmodium berghei [18]. Also, the Activity in the data set on Plasmodium berghei [19] was 96%; in the data set with Plasmodium berghei [20] it was 7.3 days; with Mus musculus [21], “Non-toxic”; in the data set on Mus musculus [22], “Non-toxic”; in the data set on Mus musculus [23], 12.9%; in the data set with Mus musculus [24] it was 10.1%. Moreover, the Activity in the data set with Mus musculus [25] is recorded as 8.3%; with Mus musculus [26] it was 22.9%; with Mus musculus [27], 22.2%. In addition, the CL in the data set with Liver microsomes amounted to 1.5 mL/min/g. Moreover, the IC50 is 30.6 nM in the data set with Plasmodium falciparum [2]; 28.9 nM with Plasmodium falciparum [3]; 10.9 nM in the data set with Plasmodium falciparum [4]; 10.6 nM in the data set with Plasmodium falciparum [5]; 24700 nM in data set [7]; above 60000 nM in [8]. The molecule further showed an IC50 in the data set on K562 of 18100 nM.

As to `CCOc1ccc2ccc(=O)oc2c1` [ETHOXYCOUMARIN], the CL in the data set with Liver microsomes worked out at 7 mL/min/g.

As to `Clc1ccc2c(NCCC34CCCN3CCC4)ccnc2c1`, the IC50 is 5.5 nM in the data set on Plasmodium falciparum [2]; 54.7 nM in the data set on Plasmodium falciparum [3]; 6.33 nM in the data set with Plasmodium falciparum [4]; 19.6 nM in the data set on Plasmodium falciparum [5]; 61400 nM in data set [7]; above 60000 nM in data set [8]. The molecule further showed an IC50 in the data set with K562 of 17600 nM. The Activity is 1.66 in data set [6]; 98% in the data set with Plasmodium berghei [9]; 12.3 days with Plasmodium berghei [10]; 99.1% with Plasmodium berghei [11]; 8.7 days in the data set with Plasmodium berghei [12]; above 99.9% in the data set on Plasmodium berghei [13]. The Activity is 30 days with Plasmodium berghei [14]; above 99.9% with Plasmodium berghei [15]; 14.7 days in the data set on Plasmodium berghei [16]; above 99.9% in the data set with Plasmodium berghei [17]; 15.3 days with Plasmodium berghei [18]; 94% in the data set on Plasmodium berghei [19]. This molecule also returned an Activity with Plasmodium berghei [20] of 9.3 days. Moreover, the outcome in the data set with Plasmodium berghei [28] was Active.

In the case of `CCN(CC)CCCC(C)Nc1ccnc2cc(Cl)ccc12.O=P(O)(O)O.O=P(O)(O)O` (stereo not drawn) [CHLOROQUINE PHOSPHATE], the Activity in data set [6] is 1.69; with Plasmodium berghei [9], 99.2%; in the data set on Plasmodium berghei [10] it was 14.7 days; with Plasmodium berghei [11], 99.2%; with Plasmodium berghei [12], 9.7 days; in the data set with Plasmodium berghei [13], above 99.9%. In addition, the Activity in the data set with Plasmodium berghei [14] was 30 days; in the data set with Plasmodium berghei [15], 99.9%; in the data set on Plasmodium berghei [16], 22.3 days; in the data set with Plasmodium berghei [17], above 99.9%; in the data set on Plasmodium berghei [18] it was 15.7 days; with Plasmodium berghei [19], 99.8%. Moreover, the Activity in the data set on Plasmodium berghei [20] is 9.3 days. The half-maximal inhibitory concentration (IC50) was above 40000 nM in [7], above 40000 nM in [8] and 31800 nM with K562. The outcome with Plasmodium berghei [28] was Active.

The values are drawn from ChEMBL document CHEMBL1157479, “Antimalarial activity of novel pyrrolizidinyl derivatives of 4-aminoquinoline” (Bioorg Med Chem Lett, 2008).
